Reference: ChEMBL document CHEMBL3124820, “Design, synthesis and biological evaluation of hetero-aromatic moieties substituted pyrrole-2-carbonitrile derivatives as dipeptidyl peptidase IV inhibitors” (Eur J Med Chem, 2014)

Legend:
Homo sapiens [1] = species on record: Homo sapiens; experiment: Selectivity ratio of IC50 for recombinant his6-tagged DPP8 (unknown origin) to IC50 for recombinant his6-tagged DPP4 (unknown origin)
Procedure, shortened: (§1)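 His6-tagged DPP4, DPP8 and DPP9 were expressed in High Five insect cells by baculovirus and purified on Ni-NTA. Activity was followed continuously by fluorescence of AMC released from Ala-Pro-AMC (ex 355/em 460 nm). DPP4 ran at 50 pmol/L enzyme in HEPES pH 7.5 with 0.1 mg/mL BSA; DPP8 and DPP9 ran at pH 8.0. IC50s came from quadruplicate sigmoidal variable-slope fits, and the ratio is the IC50 ratio.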

Homo sapiens [2] = species on record: Homo sapiens; experiment: Selectivity ratio of IC50 for recombinant his6-tagged DPP9 (unknown origin) to IC50 for recombinant his6-tagged DPP4 (unknown origin); procedure, shortened: as §1
Dipeptidyl peptidase 9 = Dipeptidyl peptidase 9 (Homo sapiens, UniProt Q86TI2); experiment: Inhibition of recombinant his6-tagged DPP9 (unknown origin) expressed in baculovirus expression system using Ala-pro-AMC as substrate by fluorometric analysis
Dipeptidyl peptidase 8 = Dipeptidyl peptidase 8 (Homo sapiens, UniProt Q6V1X1); experiment: Inhibition of recombinant his6-tagged DPP8 (unknown origin) expressed in baculovirus expression system using Ala-pro-AMC as substrate by fluorometric analysis
Dipeptidyl peptidase 4 = Dipeptidyl peptidase 4 (Homo sapiens, UniProt P27487); experiment: Inhibition of recombinant his6-tagged DPP4 (unknown origin) expressed in baculovirus expression system using Ala-pro-AMC as substrate by fluorometric analysis
CYP2C9 = CYP2C9 (Homo sapiens, UniProt P11712); experiment: Inhibition of CYP2C9 (unknown origin) at 100 uM relative to control; format: ADME
CYP3A4 = CYP3A4 (Homo sapiens, UniProt P08684); experiment: Inhibition of CYP3A4 (unknown origin) at 100 uM relative to control; format: ADME
[3] = molecular target: Voltage-gated inwardly rectifying potassium channel KCNH2 (Homo sapiens, UniProt Q12809); experiment: Inhibition of human ERG expressed in CHO-ZG cells after 20 mins by FluxOR thallium assay
[4] = Oral bioavailability in Sprague-Dawley rat at 50 mg/kg; format: ADME, organism-based; conditions: in vivo
Procedure, shortened: (§2)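 Sprague-Dawley rats were dosed orally or intravenously, and blood was sampled after dosing. Plasma was separated by centrifugation and deproteinized with methanol containing an internal standard. The supernatant was diluted with methanol, centrifuged again and quantified by LC/MS/MS.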

[5] = Apparent clearance in Sprague-Dawley rat at 20 mg/kg, iv; format: ADME, organism-based; set-up: dose 20 mg/kg, route intravenous; conditions: in vivo, read-out: CL(app) (converted); procedure, shortened: as §2
[6] = Half life in Sprague-Dawley rat at 20 mg/kg, iv; format: ADME, organism-based; set-up: dose 20 mg/kg, route intravenous; conditions: in vivo; procedure, shortened: as §2
[7] = Half life in Sprague-Dawley rat at 50 mg/kg, po; format: ADME, organism-based; set-up: dose 50 mg/kg, route oral; conditions: in vivo; procedure, shortened: as §2
[8] = Mean residence time in Sprague-Dawley rat at 20 mg/kg, iv; format: ADME, organism-based; set-up: dose 20 mg/kg, route intravenous; conditions: in vivo; procedure, shortened: as §2
[9] = Mean residence time in Sprague-Dawley rat at 50 mg/kg, po; format: ADME, organism-based; set-up: dose 50 mg/kg, route oral; conditions: in vivo; procedure, shortened: as §2
[10] = AUC (0 to infinity) in Sprague-Dawley rat at 20 mg/kg, iv; format: ADME, organism-based; set-up: time infinity, dose 20 mg/kg, route intravenous; conditions: plasma; procedure, shortened: as §2
[11] = AUC (0 to infinity) in Sprague-Dawley rat at 50 mg/kg, po; format: ADME, organism-based; set-up: time infinity, dose 50 mg/kg, route oral; conditions: plasma; procedure, shortened: as §2
[12] = AUC (0 to t) in Sprague-Dawley rat at 20 mg/kg, iv; format: ADME, organism-based; set-up: dose 20 mg/kg, route intravenous; conditions: plasma; procedure, shortened: as §2
[13] = AUC (0 to t) in Sprague-Dawley rat at 50 mg/kg, po; format: ADME, organism-based; set-up: dose 50 mg/kg, route oral; conditions: plasma; procedure, shortened: as §2
[14] = Cmax in Sprague-Dawley rat at 20 mg/kg, iv; format: ADME, organism-based; set-up: dose 20 mg/kg, route intravenous; conditions: in vivo; procedure, shortened: as §2
[15] = Cmax in Sprague-Dawley rat at 50 mg/kg, po; format: ADME, organism-based; set-up: dose 50 mg/kg, route oral; conditions: in vivo; procedure, shortened: as §2
[16] = Tmax in Sprague-Dawley rat at 20 mg/kg, iv; format: ADME, organism-based; set-up: dose 20 mg/kg, route intravenous; conditions: in vivo; procedure, shortened: as §2
[17] = Tmax in Sprague-Dawley rat at 50 mg/kg, po; format: ADME, organism-based; set-up: dose 50 mg/kg, route oral; conditions: in vivo
Procedure, shortened: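 Sprague-Dawley rats dosed orally (i.v. arm run in parallel). Blood collected after dosing and centrifuged to plasma. Plasma deproteinized with methanol containing an internal standard, centrifuged, and the supernatant diluted in methanol and recentrifuged. Drug levels in the supernatant quantified by LC/MS/MS, and Tmax taken from the plasma concentration-time profile.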

Mus musculus [18] = experiment: Antidiabetic activity in C57BKS db/db mouse assessed as blood glucose level at 50 mg/kg/day administered for 5 weeks followed by glucose challenge at 6 hrs starvation of post last dose measured at 120 mins by OGTT (reference value: 28.1 +/- 1.3 mmol/L); format: functional
Procedure, shortened: (§3)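 C57BKS db/db mice received 5, 15 or 50 mg/kg/day for 5 weeks. Vehicle was 0.5% methylcellulose at 10 mL/kg/day. In week 5, mice were fasted 6 h and given an oral glucose load of 1.5 g/kg, then blood glucose was recorded over the glucose tolerance test. Data are mean ± SE, compared with Student's t-test.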

Mus musculus [19] = experiment: Antidiabetic activity in C57BKS db/db mouse assessed as blood glucose level at 50 mg/kg/day administered for 5 weeks followed by glucose challenge at 6 hrs starvation of post last dose measured at 90 mins by OGTT (reference value: 27.2 +/- 1.3 mmol/L); format: functional; procedure, shortened: as §3
Mus musculus [20] = experiment: Antidiabetic activity in C57BKS db/db mouse assessed as blood glucose level at 50 mg/kg/day administered for 5 weeks followed by glucose challenge at 6 hrs starvation of post last dose measured at 60 mins by OGTT (reference value: 30.2 +/- 1.5 mmol/L); format: functional; procedure, shortened: as §3
Mus musculus [21] = experiment: Antidiabetic activity in C57BKS db/db mouse assessed as blood glucose level at 50 mg/kg/day administered for 5 weeks followed by glucose challenge at 6 hrs starvation of post last dose measured at 30 mins by OGTT (reference value: 46.6 +/- 2.2 mmol/L); format: functional; procedure, shortened: as §3
Mus musculus [22] = experiment: Antidiabetic activity in C57BKS db/db mouse assessed as blood glucose level at 50 mg/kg/day administered for 5 weeks followed by glucose challenge at 6 hrs starvation of post last dose measured immediately by OGTT (reference value: 25 +/- 1.2 mmol/L); format: functional; procedure, shortened: as §3
Mus musculus [23] = experiment: Antidiabetic activity in C57BKS db/db mouse assessed as blood glucose level at 15 mg/kg/day administered for 5 weeks followed by glucose challenge at 6 hrs starvation of post last dose measured at 120 mins by OGTT (reference value: 28.1 +/- 1.3 mmol/L); format: functional; procedure, shortened: as §3
Mus musculus [24] = experiment: Antidiabetic activity in C57BKS db/db mouse assessed as blood glucose level at 15 mg/kg/day administered for 5 weeks followed by glucose challenge at 6 hrs starvation of post last dose measured at 90 mins by OGTT (reference value: 27.2 +/- 1.3 mmol/L); format: functional; procedure, shortened: as §3
Mus musculus [25] = experiment: Antidiabetic activity in C57BKS db/db mouse assessed as blood glucose level at 15 mg/kg/day administered for 5 weeks followed by glucose challenge at 6 hrs starvation of post last dose measured at 60 mins by OGTT (reference value: 30.2 +/- 1.5 mmol/L); format: functional; procedure, shortened: as §3
Mus musculus [26] = experiment: Antidiabetic activity in C57BKS db/db mouse assessed as blood glucose level at 15 mg/kg/day administered for 5 weeks followed by glucose challenge at 6 hrs starvation of post last dose measured at 30 mins by OGTT (reference value: 46.6 +/- 2.2 mmol/L); format: functional; procedure, shortened: as §3
Mus musculus [27] = experiment: Antidiabetic activity in C57BKS db/db mouse assessed as blood glucose level at 5 mg/kg/day administered for 5 weeks followed by glucose challenge at 6 hrs starvation of post last dose measured at 120 mins by OGTT (reference value: 28.1 +/- 1.3 mmol/L); format: functional; procedure, shortened: as §3
Mus musculus [28] = experiment: Antidiabetic activity in C57BKS db/db mouse assessed as blood glucose level at 15 mg/kg/day administered for 5 weeks followed by glucose challenge at 6 hrs starvation of post last dose measured immediately by OGTT (reference value: 25 +/- 1.2 mmol/L); format: functional; procedure, shortened: as §3
Mus musculus [29] = experiment: Antidiabetic activity in C57BKS db/db mouse assessed as blood glucose level at 5 mg/kg/day administered for 5 weeks followed by glucose challenge at 6 hrs starvation of post last dose measured at 90 mins by OGTT (reference value: 27.2 +/- 1.3 mmol/L); format: functional; procedure, shortened: as §3
Mus musculus [30] = experiment: Antidiabetic activity in C57BKS db/db mouse assessed as blood glucose level at 5 mg/kg/day administered for 5 weeks followed by glucose challenge at 6 hrs starvation of post last dose measured at 60 mins by OGTT (reference value: 30.2 +/- 1.5 mmol/L); format: functional; procedure, shortened: as §3
Mus musculus [31] = experiment: Antidiabetic activity in C57BKS db/db mouse assessed as blood glucose level at 5 mg/kg/day administered for 5 weeks followed by glucose challenge at 6 hrs starvation of post last dose measured at 30 mins by OGTT (reference value: 46.6 +/- 2.2 mmol/L); format: functional; procedure, shortened: as §3
Mus musculus [32] = experiment: Antidiabetic activity in C57BKS db/db mouse assessed as blood glucose level at 5 mg/kg/day administered for 5 weeks followed by glucose challenge at 6 hrs starvation of post last dose measured immediately by OGTT (reference value: 25 +/- 1.2 mmol/L); format: functional; procedure, shortened: as §3
Mus musculus [33] = experiment: Antidiabetic activity in ICR mouse assessed as decrease in blood glucose AUC (0 to 120 mins) administered for 30 mins prior to glucose challenge measured after 4 hrs by OGTT; format: functional, organism-based
Procedure, shortened: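 ICR mice fasted 16 h, then given a single dose of 15 or 50 mg/kg; vehicle 0.5% methylcellulose (10 mL/kg), LAF237 30 mg/kg as positive control. Oral glucose 2.5 g/kg given 30 min after dosing (legend says 4 h). Blood glucose read at 0, 15, 30, 60, 90, 120 min for AUC0–120. Mean ± SE, n = 10; Student's t-test.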

Mus musculus [34] = experiment: Antidiabetic activity in ICR mouse assessed as decrease in blood glucose AUC (0 to 120 mins) at 50 mg/kg administered for 30 mins prior to glucose challenge measured after 4 hrs by OGTT relative to vehicle-treated control; format: functional; set-up: scale not given: the % may be the effect or the level left
Procedure, shortened: (§4)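 ICR mice were fasted 16 h and given one dose in 0.5% methylcellulose vehicle (10 mL/kg). An oral glucose load of 2.5 g/kg followed; methods state 30 min after dosing, the figure legend 4 h.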

Mus musculus [35] = experiment: Antidiabetic activity in ICR mouse assessed as decrease in blood glucose AUC (0 to 120 mins) at 15 mg/kg administered for 30 mins prior to glucose challenge measured after 4 hrs by OGTT relative to vehicle-treated control; format: functional; set-up: scale not given: the % may be the effect or the level left; procedure, shortened: as §4

Sequence of Dipeptidyl peptidase 8 (Q6V1X1 whole entry): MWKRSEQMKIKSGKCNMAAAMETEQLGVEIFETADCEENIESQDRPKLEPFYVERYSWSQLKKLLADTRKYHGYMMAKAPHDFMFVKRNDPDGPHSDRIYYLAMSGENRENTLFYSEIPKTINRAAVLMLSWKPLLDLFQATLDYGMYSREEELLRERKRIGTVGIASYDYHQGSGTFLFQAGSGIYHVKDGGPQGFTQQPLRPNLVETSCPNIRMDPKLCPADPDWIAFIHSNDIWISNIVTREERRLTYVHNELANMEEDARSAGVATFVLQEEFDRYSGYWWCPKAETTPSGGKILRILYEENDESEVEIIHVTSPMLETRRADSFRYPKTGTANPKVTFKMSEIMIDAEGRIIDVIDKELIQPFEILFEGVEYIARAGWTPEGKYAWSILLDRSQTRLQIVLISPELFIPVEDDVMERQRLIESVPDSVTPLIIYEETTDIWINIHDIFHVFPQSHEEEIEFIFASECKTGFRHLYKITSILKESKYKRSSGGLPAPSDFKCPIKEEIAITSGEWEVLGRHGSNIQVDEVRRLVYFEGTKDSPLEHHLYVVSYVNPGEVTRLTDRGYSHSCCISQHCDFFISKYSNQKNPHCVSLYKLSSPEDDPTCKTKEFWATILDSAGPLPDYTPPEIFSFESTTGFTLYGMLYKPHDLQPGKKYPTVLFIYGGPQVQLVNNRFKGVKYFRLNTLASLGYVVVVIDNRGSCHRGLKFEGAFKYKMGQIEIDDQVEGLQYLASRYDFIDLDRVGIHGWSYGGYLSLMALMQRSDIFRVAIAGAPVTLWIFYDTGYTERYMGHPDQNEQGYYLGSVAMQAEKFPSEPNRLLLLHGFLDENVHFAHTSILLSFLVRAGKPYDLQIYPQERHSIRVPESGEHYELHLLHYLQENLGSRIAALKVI
Sequence of Dipeptidyl peptidase 9 (Q86TI2 whole entry): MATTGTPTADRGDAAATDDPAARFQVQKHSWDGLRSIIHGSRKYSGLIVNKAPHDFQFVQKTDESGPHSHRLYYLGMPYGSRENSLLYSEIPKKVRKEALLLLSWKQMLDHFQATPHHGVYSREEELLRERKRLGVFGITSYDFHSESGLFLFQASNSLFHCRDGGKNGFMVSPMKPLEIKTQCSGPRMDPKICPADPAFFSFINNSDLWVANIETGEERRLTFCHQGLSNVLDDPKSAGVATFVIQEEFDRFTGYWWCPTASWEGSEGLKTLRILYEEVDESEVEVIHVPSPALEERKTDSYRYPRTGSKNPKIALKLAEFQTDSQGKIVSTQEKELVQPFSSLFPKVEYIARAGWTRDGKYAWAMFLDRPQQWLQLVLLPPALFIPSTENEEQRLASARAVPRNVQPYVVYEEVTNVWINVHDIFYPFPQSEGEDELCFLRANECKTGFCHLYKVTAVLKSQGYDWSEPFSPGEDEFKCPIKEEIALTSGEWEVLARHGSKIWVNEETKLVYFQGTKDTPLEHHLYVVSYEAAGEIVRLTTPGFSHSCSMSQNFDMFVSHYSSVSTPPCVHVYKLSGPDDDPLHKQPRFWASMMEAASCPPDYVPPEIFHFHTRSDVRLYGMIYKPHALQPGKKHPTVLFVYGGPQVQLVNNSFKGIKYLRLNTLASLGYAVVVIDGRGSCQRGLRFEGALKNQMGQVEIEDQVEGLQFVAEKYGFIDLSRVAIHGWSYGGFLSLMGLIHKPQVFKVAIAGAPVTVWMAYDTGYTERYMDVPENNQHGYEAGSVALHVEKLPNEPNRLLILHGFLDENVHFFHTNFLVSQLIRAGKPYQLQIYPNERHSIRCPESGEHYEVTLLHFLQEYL
Sequence of Voltage-gated inwardly rectifying potassium channel KCNH2 (Q12809 whole entry): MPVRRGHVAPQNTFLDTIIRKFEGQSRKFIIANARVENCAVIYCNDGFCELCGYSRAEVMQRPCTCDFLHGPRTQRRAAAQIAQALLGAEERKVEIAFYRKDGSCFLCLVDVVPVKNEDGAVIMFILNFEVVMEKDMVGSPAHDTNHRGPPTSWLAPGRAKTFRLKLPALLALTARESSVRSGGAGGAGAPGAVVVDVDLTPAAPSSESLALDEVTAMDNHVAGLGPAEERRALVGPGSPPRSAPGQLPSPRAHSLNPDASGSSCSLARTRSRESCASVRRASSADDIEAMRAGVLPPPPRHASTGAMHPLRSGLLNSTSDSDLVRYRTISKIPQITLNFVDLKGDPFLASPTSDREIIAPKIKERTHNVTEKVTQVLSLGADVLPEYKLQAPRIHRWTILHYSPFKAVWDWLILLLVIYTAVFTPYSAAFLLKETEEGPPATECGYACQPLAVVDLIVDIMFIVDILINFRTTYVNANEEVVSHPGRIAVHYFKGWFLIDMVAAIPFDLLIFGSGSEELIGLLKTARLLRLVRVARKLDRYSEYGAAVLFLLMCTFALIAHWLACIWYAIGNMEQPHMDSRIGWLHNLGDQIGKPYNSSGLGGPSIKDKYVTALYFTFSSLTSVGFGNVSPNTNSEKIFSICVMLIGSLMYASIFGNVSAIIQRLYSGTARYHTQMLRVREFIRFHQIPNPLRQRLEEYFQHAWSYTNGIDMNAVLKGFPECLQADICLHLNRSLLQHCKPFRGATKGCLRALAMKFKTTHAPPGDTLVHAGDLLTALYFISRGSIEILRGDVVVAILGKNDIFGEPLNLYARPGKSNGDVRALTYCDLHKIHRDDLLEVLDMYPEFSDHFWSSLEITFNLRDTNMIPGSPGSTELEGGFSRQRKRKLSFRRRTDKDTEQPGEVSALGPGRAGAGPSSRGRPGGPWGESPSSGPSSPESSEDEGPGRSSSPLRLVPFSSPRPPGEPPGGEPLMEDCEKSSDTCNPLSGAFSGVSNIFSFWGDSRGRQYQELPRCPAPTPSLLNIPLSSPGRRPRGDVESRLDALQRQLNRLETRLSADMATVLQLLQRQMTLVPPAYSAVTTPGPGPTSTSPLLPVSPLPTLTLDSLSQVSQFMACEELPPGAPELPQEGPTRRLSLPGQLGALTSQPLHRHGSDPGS
Sequence of CYP2C9 (P11712 whole entry): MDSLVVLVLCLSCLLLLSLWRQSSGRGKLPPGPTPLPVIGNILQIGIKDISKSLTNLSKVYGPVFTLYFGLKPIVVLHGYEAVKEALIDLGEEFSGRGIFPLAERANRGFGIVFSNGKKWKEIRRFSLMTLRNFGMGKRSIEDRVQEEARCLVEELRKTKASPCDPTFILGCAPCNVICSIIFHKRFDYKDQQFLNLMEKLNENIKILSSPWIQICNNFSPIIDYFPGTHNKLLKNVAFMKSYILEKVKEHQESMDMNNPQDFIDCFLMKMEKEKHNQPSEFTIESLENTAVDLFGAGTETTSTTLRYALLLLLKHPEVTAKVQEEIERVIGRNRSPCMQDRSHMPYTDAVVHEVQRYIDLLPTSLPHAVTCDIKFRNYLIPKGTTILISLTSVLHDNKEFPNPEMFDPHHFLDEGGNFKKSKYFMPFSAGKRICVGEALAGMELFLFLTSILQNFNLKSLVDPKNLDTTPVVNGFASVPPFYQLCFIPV
Sequence of CYP3A4 (P08684 whole entry): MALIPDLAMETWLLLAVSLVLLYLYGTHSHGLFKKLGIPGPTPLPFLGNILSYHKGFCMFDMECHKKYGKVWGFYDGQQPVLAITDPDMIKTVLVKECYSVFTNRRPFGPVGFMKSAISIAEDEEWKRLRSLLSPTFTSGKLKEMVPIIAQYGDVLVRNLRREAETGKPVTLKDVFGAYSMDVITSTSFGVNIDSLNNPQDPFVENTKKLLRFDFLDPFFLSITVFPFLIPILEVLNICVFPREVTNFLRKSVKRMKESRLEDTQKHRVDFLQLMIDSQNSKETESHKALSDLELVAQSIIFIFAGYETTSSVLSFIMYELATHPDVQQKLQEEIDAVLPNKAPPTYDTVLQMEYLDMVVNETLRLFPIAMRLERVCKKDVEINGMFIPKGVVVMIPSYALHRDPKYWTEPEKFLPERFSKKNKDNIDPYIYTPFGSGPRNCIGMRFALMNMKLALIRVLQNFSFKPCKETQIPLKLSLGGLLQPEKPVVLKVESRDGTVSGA
Sequence of Dipeptidyl peptidase 4 (P27487 whole entry): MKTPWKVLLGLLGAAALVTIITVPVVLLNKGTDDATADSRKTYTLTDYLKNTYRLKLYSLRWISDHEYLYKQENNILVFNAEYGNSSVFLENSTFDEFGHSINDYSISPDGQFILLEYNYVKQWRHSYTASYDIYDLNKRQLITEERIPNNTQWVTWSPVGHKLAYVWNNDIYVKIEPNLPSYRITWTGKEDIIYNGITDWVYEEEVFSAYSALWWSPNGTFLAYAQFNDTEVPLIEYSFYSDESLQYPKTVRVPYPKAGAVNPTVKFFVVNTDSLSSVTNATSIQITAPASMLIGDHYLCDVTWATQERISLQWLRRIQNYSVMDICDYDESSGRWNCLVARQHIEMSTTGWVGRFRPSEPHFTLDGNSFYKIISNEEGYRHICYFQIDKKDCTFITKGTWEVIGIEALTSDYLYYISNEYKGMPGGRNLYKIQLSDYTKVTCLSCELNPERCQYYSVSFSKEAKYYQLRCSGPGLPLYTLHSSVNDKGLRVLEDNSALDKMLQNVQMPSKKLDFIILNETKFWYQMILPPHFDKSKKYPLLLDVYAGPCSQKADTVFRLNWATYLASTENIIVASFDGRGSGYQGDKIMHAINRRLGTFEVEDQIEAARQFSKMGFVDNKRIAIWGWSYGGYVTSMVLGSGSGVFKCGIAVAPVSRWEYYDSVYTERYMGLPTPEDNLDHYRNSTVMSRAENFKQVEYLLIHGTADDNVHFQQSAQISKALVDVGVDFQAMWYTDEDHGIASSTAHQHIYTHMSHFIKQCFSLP

N#C[C@@H]1CCCN1C(=O)[C@@H](N)Cc1ccoc1
Ratio IC50 (Homo sapiens [1]): > 2.5
Ratio IC50 (Homo sapiens [2]): > 2.5
IC50 (Dipeptidyl peptidase 9): > 288 µM
IC50 (Dipeptidyl peptidase 8): > 288 µM
IC50 (Dipeptidyl peptidase 4): 114 µM

N#C[C@@H]1C[C@H](F)CN1C(=O)[C@@H](N)Cc1cscn1
inhibition at 100 µM (CYP2C9): 11.2%
inhibition at 100 µM (CYP3A4): 7.4%
IC50 [3]: 177 µM
bioavailability [4]: 37.8%
clearance [5]: 6.96 L/h/kg
half-life [6]: 2.27 h
half-life [7]: 1.45 h
MRT [8]: 1.48 h
MRT [9]: 1.47 h
AUC(0-inf) [10]: 2.9 µg·h/mL
AUC(0-inf) [11]: 2.84 µg·h/mL
AUC(0-t) [12]: 2.89 µg·h/mL
AUC(0-t) [13]: 2.73 µg·h/mL
Cmax [14]: 2.96 µg/mL
Cmax [15]: 2.71 µg/mL
Tmax [16]: 0.3 h
Tmax [17]: 0.3 h
Activity (Mus musculus [18]): 20.4 mmol/L
Activity (Mus musculus [19]): 20.5 mmol/L
Activity (Mus musculus [20]): 19.9 mmol/L
Activity (Mus musculus [21]): 38 mmol/L
Activity (Mus musculus [22]): 18.1 mmol/L
Activity (Mus musculus [23]): 20.6 mmol/L
Activity (Mus musculus [24]): 20.8 mmol/L
Activity (Mus musculus [25]): 21.8 mmol/L
Activity (Mus musculus [26]): 41.3 mmol/L
Activity (Mus musculus [27]): 24.5 mmol/L
Activity (Mus musculus [28]): 18 mmol/L
Activity (Mus musculus [29]): 24.1 mmol/L
Activity (Mus musculus [30]): 27.5 mmol/L
Activity (Mus musculus [31]): 45.1 mmol/L
Activity (Mus musculus [32]): 21.5 mmol/L
Activity (Mus musculus [33]): Dose-dependent effect
Activity (Mus musculus [34]): 12.8%
Activity (Mus musculus [35]): 10.7%

N#C[C@@H]1CCCN1C(=O)[C@@H](N)Cc1ccccn1
IC50 (Dipeptidyl peptidase 9): 144 µM
IC50 (Dipeptidyl peptidase 8): 125 µM
